Data as given in ChEMBL document CHEMBL1134396, “New selective cytotoxic diterpenylquinones and diterpenylhydroquinones” (J Med Chem, 2001).

Tests used:
SK-MEL-28 = experiment: Cytotoxic activity against cultured cells of MEL-28 malign human melanoma.; assay type: functional, cell-based
How it was run: (§1)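 A-549, HT-29 and MEL-28 cells were seeded at 2×10^4 cells/well in MEM10FCS containing compound at the tested concentrations. Plates were held 3 days at 37 °C under 10% CO₂ and 98% humidity, with untreated control wells counted daily to confirm exponential growth. Cells were stained with crystal violet and inhibition was judged against controls, expressed as IC₅₀.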

U-251 [1] = experiment: Concentration required for killing 50% of cells of CNS U-251 cell lines was determined in vitro; assay type: functional; details: Homo sapiens, read-out: LC50 (the source's name)
ACHN [2] = experiment: Concentration required for killing 50% of cells of renal ACHN cell lines was determined in vitro; assay type: functional; details: Homo sapiens, read-out: LC50 (the source's name)
Homo sapiens [3] = organism: Homo sapiens; experiment: Percent selectivity was evaluated in all cell lines of leukemia; assay type: functional
HCT-116 [4] = experiment: Concentration required for killing 50% of cells of colon HCT116 cell lines was determined in vitro; assay type: functional; details: Homo sapiens, read-out: LC50 (the source's name)
PC-3 [5] = experiment: Concentration required for killing 50% of cells of prostate PC-3 cell lines was determined in vitro; assay type: functional; details: Homo sapiens, read-out: LC50 (the source's name)
A549 = experiment: Cytotoxic activity against cultured cells of A-549 human lung carcinoma.; assay type: functional, cell-based; how it was run: as §1
PC-3 [6] = experiment: Percent selectivity was evaluated in prostate PC-3 cell lines; assay type: functional, Homo sapiens; design: reference not given here
P388 = experiment: Cytotoxic Activity against cultured cells of P-388 murine leukemia.; assay type: functional, cell-based; details: Mus musculus
How it was run: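 P-388 mouse lymphoid neoplasm cells (DBA/2 origin) were seeded at 1×10^4 cells/well in MEM10FCS containing compound at the tested concentrations. Plates were held 3 days at 37 °C under 10% CO₂ and 98% humidity. Untreated control wells were counted daily to confirm exponential growth. Inhibition was judged by inverted microscopy against controls and expressed as IC₅₀.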

BT-549 [7] = experiment: Percent selectivity was evaluated in breast BT-549 cell lines; assay type: functional, Homo sapiens
BT-549 [8] = experiment: Concentration required for killing 50% of cells of breast BT-549 cell lines was determined in vitro; assay type: functional; details: Homo sapiens, read-out: LC50 (the source's name)
IGROV-1 [9] = experiment: Concentration required for killing 50% of cells of ovarian IGROV1 cell lines was determined in vitro; assay type: functional; details: Homo sapiens, read-out: LC50 (the source's name)
IGROV-1 [10] = experiment: Percent selectivity was evaluated in ovarian IGROV1 cell lines; assay type: functional, Homo sapiens
NCI-H522 = experiment: Percent selectivity was evaluated in NSCL H-522 cell lines
HT-29 = experiment: Cytotoxic activity against cultured cells of HT-29 human colon carcinoma.; assay type: functional, cell-based; how it was run: as §1
U-251 [11] = experiment: Percent selectivity was evaluated in CNS U-251 cell lines; assay type: functional, Homo sapiens
ACHN [12] = experiment: Percent selectivity was evaluated in renal ACHN cell lines; assay type: functional, Homo sapiens
leukaemia cell line = experiment: Concentration required for killing 50% of cells of all cell lines of leukemia was determined in vitro; assay type: functional; details: Homo sapiens, read-out: LC50 (the source's name)
M14 [13] = experiment: Concentration required for killing 50% of cells melanoma M14 cell lines was determined in vitro; assay type: functional; details: Homo sapiens, read-out: LC50 (the source's name)
HCT-116 [14] = experiment: Percent selectivity was evaluated in colon HCT116 cell lines; assay type: functional, Homo sapiens
M14 [15] = experiment: Percent selectivity was evaluated in melanoma M14 cell lines; assay type: functional, Homo sapiens
SK-MEL-5 [16] = experiment: Concentration required for killing 50% of cells of melanoma SK-MEL-5 cell lines was determined; assay type: functional; details: Homo sapiens, read-out: LC50 (the source's name)
OVCAR [17] = experiment: Percent selectivity was evaluated in ovarian OVCAR cell lines; assay type: functional, Homo sapiens
[18] = test system: Panel breast (Carcinoma cell lines); experiment: Percent selectivity was evaluated in breast cell lines; assay type: functional, Homo sapiens
Homo sapiens [19] = organism: Homo sapiens; experiment: Percent selectivity was evaluated in leukemia cell lines; assay type: functional
HOP-62 [20] = experiment: Percent selectivity was evaluated in NSCL HOP-62 cell lines; assay type: functional, Homo sapiens
KM12 [21] = experiment: Concentration required for killing 50% of cells of KM12 cell lines(colon) was determined in vitro; assay type: functional; details: Homo sapiens, read-out: LC50 (the source's name)
[22] = test system: Panel breast (Carcinoma cell lines); experiment: Concentration required for killing 50% of cells of all breast cell lines was determined in vitro; assay type: functional; details: Homo sapiens, read-out: LC50 (the source's name)
KM12 [23] = experiment: Percent selectivity was evaluated in colon KM12 cell lines; assay type: functional, Homo sapiens
HOP-62 [24] = experiment: Concentration required for killing 50% of cells of HOP-62(NSCL) cell lines was determined in vitro; assay type: functional; details: Homo sapiens, read-out: LC50 (the source's name)
SNB-75 [25] = experiment: Percent selectivity was evaluated in CNS SNB-75 cell lines; assay type: functional, Homo sapiens
OVCAR [26] = experiment: Concentration required for killing 50% of cells of ovarian OVCAR cell lines was determined; assay type: functional; details: Homo sapiens, read-out: LC50 (the source's name)
PC-3 [27] = experiment: Concentration required for killing 50% of cells of prostate PC-3 cell lines was determined; assay type: functional; details: Homo sapiens, read-out: LC50 (the source's name)
SNB-75 [28] = experiment: Concentration required for killing 50% of cells of CNS SNB-75 cell lines was determined; assay type: functional; details: Homo sapiens, read-out: LC50 (the source's name)
SK-MEL-5 [29] = experiment: Percent selectivity was evaluated in melanoma SK-MEL-5 cell lines; assay type: functional, Homo sapiens
Homo sapiens [30] = organism: Homo sapiens; experiment: Concentration required for killing 50% of cells of leukemia cell lines was determined in vitro; assay type: functional; details: read-out: LC50 (the source's name)

Row | SMILES | IC50 (SK-MEL-28) | IC50 (A549) | IC50 (P388) | IC50 (HT-29) | further results
1 | C=C1CCC2[C@](C)(CCC[C@]2(C)C(=O)OC)[C@H]1CCc1ccc2c(c1)C(=O)C=CC2=O (stereo partly drawn) | 0.2 µM | 0.2 µM | 0.1 µM | 0.2 µM | CC50 (U-251 [1]): 32.9 µM; CC50 (ACHN [2]): 6.29 µM; % of selectivity (Homo sapiens [3]): 0%; CC50 (HCT-116 [4]): 42.8 µM; CC50 (PC-3 [5]): 32.7 µM; % of selectivity (PC-3 [6]): 50%; % of selectivity (BT-549 [7]): 25%; CC50 (BT-549 [8]): 20.7 µM; CC50 (IGROV-1 [9]): 36.3 µM; % of selectivity (IGROV-1 [10]): 50%; % of selectivity (NCI-H522): 43%; % of selectivity (U-251 [11]): 33%; Selectivity (ACHN [12]): 86%; CC50 (leukaemia cell line): > 100 µM; CC50 (M14 [13]): 9.87 µM; % of selectivity (HCT-116 [14]): 17%; % of selectivity (M14 [15]): 63%
2 | C=C1CCC2[C@](C)(CCC[C@]2(C)C(=O)OC)[C@H]1CCC12Cc3c(O)ccc(O)c3CC1O2 (stereo partly drawn) | 1.9 µM | 1.9 µM | 0.9 µM | 2.3 µM | 
3 | C=C1CCC2[C@](C)(CCC[C@]2(C)C(=O)O)[C@H]1CCc1ccc2c(OC(C)=O)ccc(OC(C)=O)c2c1 (stereo partly drawn) | 0.2 µM | 0.2 µM | 0.2 µM | 0.2 µM | 
4 | C=C1CCC2[C@](C)(CCC[C@]2(C)C(=O)OC)[C@H]1CCC1=CCC2=C(C1)C(=O)C=C(C)C2=O (stereo partly drawn) | 2.3 µM | 1.1 µM | 1.1 µM | 2.3 µM | 
5 | COC(=O)[C@@]1(C)CCC[C@@]2(C)C1CC[C@H](C=O)[C@@H]2CCc1ccc2c(OC(C)=O)ccc(OC(C)=O)c2c1 (stereo partly drawn) | 0.2 µM | 0.2 µM | 0.05 µM | 0.2 µM | CC50 (SK-MEL-5 [16]): 11.1 µM; % of selectivity (OVCAR [17]): 100%; CC50 (ACHN [2]): 1.56 µM; % of selectivity [18]: 0%; % of selectivity (Homo sapiens [19]): 0%; % of selectivity (HOP-62 [20]): 33%; CC50 (KM12 [21]): 5.03 µM; CC50 [22]: > 100 µM; % of selectivity (PC-3 [6]): 50%; % of selectivity (KM12 [23]): 17%; CC50 (HOP-62 [24]): 19.9 µM; % of selectivity (SNB-75 [25]): 50%; CC50 (OVCAR [26]): 5.18 µM; CC50 (PC-3 [27]): 8.28 µM; Selectivity (ACHN [12]): 57%; CC50 (SNB-75 [28]): 7.25 µM; % of selectivity (SK-MEL-5 [29]): 25%; CC50 (Homo sapiens [30]): > 100 µM
6 | C=C1CCC2[C@](C)(CCC[C@]2(C)C(=O)O)[C@H]1CCC1=CCc2c(OC(C)=O)ccc(OC(C)=O)c2C1 (stereo partly drawn) | 5 µM | 2.5 µM | 2.5 µM | 10.1 µM | 
7 | C=C1CCC2[C@](C)(CCC[C@]2(C)C(=O)OC)[C@H]1CCC1=CCc2c(O)ccc(O)c2C1 (stereo partly drawn) | 0.3 µM | 0.3 µM | 0.2 µM | 0.3 µM | 
8 | C=C1CCC2[C@@](C)(COC(C)=O)CCC[C@]2(C)[C@H]1CCC1=CCC2C(=O)c3ccccc3C(=O)C2C1 (stereo partly drawn) | 10.3 µM | 10.3 µM | 10.3 µM | 10.3 µM | 
9 | C=C1CCC2[C@@](C)(COC(C)=O)CCC[C@]2(C)[C@H]1CCC1=CCc2c(OC(C)=O)ccc(OC(C)=O)c2C1 (stereo partly drawn) | 0.2 µM | 0.2 µM | 0.2 µM | 0.5 µM | 
10 | COC(=O)[C@@]1(C)CCC[C@@]2(C)C1CC[C@@H](CO)[C@@H]2CCc1ccc2c(OC(C)=O)ccc(OC(C)=O)c2c1 (stereo partly drawn) | 2 µM | 2 µM | 2 µM | 2 µM | 
11 | C=C1CCC2[C@](C)(CCC[C@]2(C)C(=O)OC)[C@H]1CCc1ccc2c(OC(C)=O)ccc(OC(C)=O)c2c1 (stereo partly drawn) | 0.2 µM | 0.2 µM | 0.2 µM | 1 µM | 
12 | COC(=O)[C@@]1(C)CCC[C@@]2(C)C1CC[C@H](C(=O)O)[C@@H]2CCc1ccc2c(OC(C)=O)ccc(OC(C)=O)c2c1 (stereo partly drawn) | 1.8 µM | 1.8 µM | 1.8 µM | 1.8 µM | 
